# Source: ChEMBL document CHEMBL1127752, “Synthesis and antitumor activity of novel mitomycin derivatives containing functional groups at the C-6-methyl position” (J Med Chem, 1994)
# Columns and labels:
# [1] = tested on: CCRF S-180; assay: Optimal dose towards sarcoma 180 cells, inoculated subcutaneously to the axillary region of ddY mice; assay type: functional, Mus musculus
# Summary of the method: (§1)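 Sarcoma 180 cells implanted sc in the axillary region of ddY mice on day 0; compounds given iv on day 1. Tumor volume compared treated versus control (T/C). 50% growth-inhibitory dose calculated from the dose-response curve; optimal dose also recorded.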
# [2] = tested on: Mus musculus; assay: In vivo antitumor activity against lymphatic leukemia P388 cells resistant to mitomycin C (MMC) was measured as maximal increase in life span of the treated mice at optimal dose of 25 mg/kg; assay type: functional
# [3] = tested on: Mus musculus; assay: In vivo antitumor activity against lymphatic leukemia P388 cells sensitive to mitomycin C (MMC) was measured as maximal increase in life span of the treated mice at optimal dose of 50 mg/kg; assay type: functional
# [4] = tested on: Mus musculus; assay: Effective dose that gave 50% inhibition of tumor growth was calculated towards sarcoma 180 cells which were inoculated subcutaneously to the axillary region of ddY mice; assay type: functional; conditions: Mus musculus, 180, sc; summary of the method: as §1
# [5] = tested on: HeLa; assay: In vitro anticellular activity tested against HeLa S3 cells; assay type: functional, cell-based; conditions: Homo sapiens
# Summary of the method: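 HeLa S3 cells seeded on day 0, then exposed to drug for 1 h on day 1; anticellular activity determined by a previously described method.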
# [6] = tested on: Mus musculus; assay: In vivo antitumor activity against lymphatic leukemia P388 cells resistant to mitomycin C (MMC) was measured as maximal increase in life span of the treated mice at optimal dose of 46 mg/kg; assay type: functional
# [7] = tested on: Mus musculus; assay: In vivo antitumor activity against lymphatic leukemia P388 cells resistant to mitomycin C (MMC) was measured as maximal increase in life span of the treated mice at optimal dose of 13 mg/kg; assay type: functional
# [8] = tested on: Mus musculus; assay: In vivo antitumor activity against lymphatic leukemia P388 cells sensitive to mitomycin C (MMC) was measured as maximal increase in life span of the treated mice at optimal dose of 13 mg/kg; assay type: functional
# [9] = tested on: Mus musculus; assay: In vivo antitumor activity against lymphatic leukemia P388 cells sensitive to mitomycin C (MMC) was measured as maximal increase in life span of the treated mice at optimal dose of 3.1 mg/kg; assay type: functional
# [10] = tested on: Mus musculus; assay: In vivo antitumor activity against lymphatic leukemia P388 cells resistant to mitomycin C (MMC) was measured as maximal increase in life span of the treated mice at optimal dose of 3.1 mg/kg; assay type: functional
# [11] = tested on: Mus musculus; assay: In vivo antitumor activity against lymphatic leukemia P388 cells resistant to mitomycin C (MMC) was measured as maximal increase in life span of the treated mice at optimal dose of 1.6 mg/kg; assay type: functional
compound,measurement,setting,value
CO[C@@]12[C@H](COC(N)=O)C3=C(C(=O)C(CSC(C)C)=C(N)C3=O)N1C[C@@H]1N[C@@H]12,OD,[1],25 mg/kg
same,ILS at 25 mg/kg,[2],30%
same,ILS at 50 mg/kg,[3],58%
same,ED50,[4],8.4 mg/kg
same,IC50,[5],5400 nM
CO[C@@]12[C@H](COC(N)=O)C3=C(C(=O)C(CSc4ccccc4O)=C(N)C3=O)N1C[C@@H]1N[C@@H]12,OD,[1],46 mg/kg
same,ILS at 46 mg/kg,[6],> 67%
same,ED50,[4],22 mg/kg
same,IC50,[5],2200 nM
CO[C@@]12[C@H](COC(N)=O)C3=C(C(=O)C(CSCCO)=C(N)C3=O)N1C[C@@H]1N[C@@H]12,IC50,[5],> 100000 nM
CO[C@@]12[C@H](COC(N)=O)C3=C(C(=O)C(CSc4nc5ccccc5o4)=C(N)C3=O)N1C[C@@H]1N[C@@H]12,IC50,[5],5100 nM
CO[C@@]12[C@H](COC(N)=O)C3=C(C(=O)C(CSC4OC(COC(C)=O)C(OC(C)=O)C(OC(C)=O)C4OC(C)=O)=C(N)C3=O)N1C[C@@H]1N[C@@H]12 (stereo partly specified),OD,[1],25 mg/kg
same,ILS at 13 mg/kg,[7],> 143%
same,ED50,[4],24 mg/kg
same,ILS at 13 mg/kg,[8],58%
same,IC50,[5],1100 nM
CO[C@@]12[C@H](COC(N)=O)C3=C(C(=O)C(CSc4ncccc4O)=C(N)C3=O)N1C[C@@H]1N[C@@H]12,OD,[1],6.3 mg/kg
same,ILS at 3.1 mg/kg,[9],49%
same,ED50,[4],3.7 mg/kg
same,ILS at 3.1 mg/kg,[10],26%
same,IC50,[5],190 nM
CO[C@@]12[C@H](COC(N)=O)C3=C(C(=O)C(CSc4ccccc4C(C)C)=C(N)C3=O)N1C[C@@H]1N[C@@H]12,IC50,[5],27000 nM
CO[C@@]12[C@H](COC(N)=O)C3=C(C(=O)C(CSCC4CC4)=C(N)C3=O)N1C[C@@H]1N[C@@H]12,OD,[1],25 mg/kg
same,ED50,[4],13 mg/kg
same,ILS at 1.6 mg/kg,[11],> 115%
same,ILS at 13 mg/kg,[8],43%
same,IC50,[5],1100 nM
CO[C@@]12[C@H](COC(N)=O)C3=C(C(=O)C(CSCC(O)CO)=C(N)C3=O)N1C[C@@H]1N[C@@H]12 (stereo partly specified),IC50,[5],> 100000 nM
CO[C@@]12[C@H](COC(N)=O)C3=C(C(=O)C(CO)=C(N)C3=O)N1C[C@@H]1N[C@@H]12,IC50,[5],> 29000 nM
CO[C@@]12[C@H](COC(N)=O)C3=C(C(=O)C4=C(Nc5ccccc5SC4)C3=O)N1C[C@@H]1N[C@@H]12,OD,[1],100 mg/kg
same,ILS at 25 mg/kg,[2],48%
same,ED50,[4],35 mg/kg
same,ILS at 13 mg/kg,[8],36%
same,IC50,[5],310 nM
CO[C@@]12[C@H](COC(N)=O)C3=C(C(=O)C4=C(NCCSC4)C3=O)N1C[C@@H]1N[C@@H]12,IC50,[5],1300 nM
CO[C@@]12[C@H](COC(N)=O)C3=C(C(=O)C(CSC4=NCCS4)=C(N)C3=O)N1C[C@@H]1N[C@@H]12,OD,[1],6.3 mg/kg
same,ILS at 3.1 mg/kg,[9],62%
same,ED50,[4],5.9 mg/kg
same,ILS at 3.1 mg/kg,[10],64%
same,IC50,[5],820 nM
COCC1=C(N)C(=O)C2=C(C1=O)N1CC3C(N3C)[C@]1(OC)[C@@H]2COC(N)=O (stereo partly specified),IC50,[5],> 100000 nM
CO[C@@]12[C@H](COC(N)=O)C3=C(C(=O)C(C[S+]([O-])C(C)C)=C(N)C3=O)N1C[C@@H]1N[C@@H]12 (stereo partly specified),IC50,[5],> 10000 nM
CO[C@@]12[C@H](COC(N)=O)C3=C(C(=O)C(CSc4ccc(O)cc4)=C(N)C3=O)N1C[C@@H]1N[C@@H]12,IC50,[5],116000 nM
CCCCCCCCCCCCSCC1=C(N)C(=O)C2=C(C1=O)N1C[C@@H]3N[C@@H]3[C@]1(OC)[C@@H]2COC(N)=O,IC50,[5],5500 nM
CO[C@@]12[C@H](COC(N)=O)C3=C(C(=O)C(CS(=O)(=O)C(C)C)=C(N)C3=O)N1C[C@@H]1N[C@@H]12,IC50,[5],> 10000 nM
CO[C@@]12[C@H](COC(N)=O)C3=C(C(=O)C(CSc4ccccc4Br)=C(N)C3=O)N1C[C@@H]1N[C@@H]12,IC50,[5],48000 nM
CO[C@@]12[C@H](COC(N)=O)C3=C(C(=O)C(CSc4ncc[nH]4)=C(N)C3=O)N1C[C@@H]1N[C@@H]12,IC50,[5],92000 nM
CO[C@@]12[C@H](COC(N)=O)C3=C(C(=O)C(CSc4nnnn4C)=C(N)C3=O)N1C[C@@H]1N[C@@H]12,IC50,[5],120 nM
COCC1=C(OC)C(=O)C2=C(C1=O)N1CC3NC3[C@]1(OC)[C@@H]2COC(N)=O (stereo partly specified),IC50,[5],120 nM
CO[C@@]12[C@H](COC(N)=O)C3=C(C(=O)C(CSc4nccn4C)=C(N)C3=O)N1C[C@@H]1N[C@@H]12,IC50,[5],760 nM
CCSCC1=C(N)C(=O)C2=C(C1=O)N1C[C@@H]3N[C@@H]3[C@]1(OC)[C@@H]2COC(N)=O,IC50,[5],2200 nM
